In assay [1] the target is T1, NAD-dependent protein deacetylase sirtuin-2 (Homo sapiens, UniProt Q8IXJ6).
T1 sequence (Q8IXJ6 whole entry): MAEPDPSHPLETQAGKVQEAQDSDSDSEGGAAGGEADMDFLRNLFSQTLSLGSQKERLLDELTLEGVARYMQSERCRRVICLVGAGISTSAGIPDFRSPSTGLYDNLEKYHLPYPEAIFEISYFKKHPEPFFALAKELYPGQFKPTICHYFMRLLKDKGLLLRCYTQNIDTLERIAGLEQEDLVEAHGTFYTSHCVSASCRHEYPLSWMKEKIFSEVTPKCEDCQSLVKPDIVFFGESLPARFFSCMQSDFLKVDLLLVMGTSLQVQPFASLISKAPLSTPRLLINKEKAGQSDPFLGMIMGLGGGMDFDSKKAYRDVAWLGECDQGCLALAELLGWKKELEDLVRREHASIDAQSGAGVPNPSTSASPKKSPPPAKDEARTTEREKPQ
As to the kind of experiment: Inhibition of recombinant His-tagged SIRT2 (56 to 356 residues) (unknown origin) expressed in Escherichia coli Transetta(DE3) using AcIQF as substrate preincubated for 30 mins followed by substrate and NAD+ addition measured after 2 hrs by fluorescence assay.

In assay [2] the test system is NCI-H441. Kind of assay: Anticlonogenic activity against human NCI-H441 cells at 3 to 30 uM after 2 weeks by crystal violet staining based assay. Type of assay: functional, cell-based. In short, it runs like this: (§1)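 Cells seeded at 5,000 per well in six-well plates and exposed to DMSO vehicle or compound for 2 weeks, with agents replaced every 3 days. Cells then fixed with methanol and stained with 0.05% crystal violet (w/v).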

For assay [3], the system named is NCI-H441. Kind of assay: Antiproliferative activity against human NCI-H441 cells assessed as reduction in EdU incorporation at 30 uM after 48 hrs by DAPI staining based fluorescence microscopic method. Type of assay: functional, cell-based. In short, it runs like this:
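Cells in 96-well plates treated with DMSO vehicle or compound (30 μM) for 48 h. Proliferation measured by EdU incorporation kit per manufacturer. EdU and DAPI nuclear fluorescence imaged on a high-content reader.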

In assay [4] the test system is NCI-H441. Kind of assay: Induction of apoptosis in human NCI-H441 cells assessed as live cells at 30 uM after 48 hrs by Annexin V-FITC/propidium iodide staining based flow cytometry (reference value: 88.5%). The format is functional.
The subject of assay [5] is NCI-H441. Kind of assay: Antiproliferative activity against human NCI-H441 cells after 72 hrs by MTT assay. The format is functional, cell-based. The note with it: NCI-H441, 72 h. In short, it runs like this:
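Cells in 96-well plates given DMSO vehicle or a range of compound concentrations for 72 h. MTT reagent (5 mg/mL stock) added, then 4 h at 37 °C. Formazan dissolved overnight in 20% acidified SDS (w/v), absorbance read at 570 nm. IC50 taken from the viability profile.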

For assay [6], the system named is NCI-H441. Kind of assay: Induction of apoptosis in human NCI-H441 cells assessed as necrotic cells at 30 uM after 48 hrs by Annexin V-FITC/propidium iodide staining based flow cytometry (reference value: 1.79%). The format is functional.
Assay [7] concerns NCI-H441. As to the kind of experiment: Induction of apoptosis in human NCI-H441 cells assessed as early apoptotic cells at 30 uM after 48 hrs by Annexin V-FITC/propidium iodide staining based flow cytometry (reference value: 2.47%). The format is functional.
The subject of assay [8] is NCI-H441. As to the kind of experiment: Antimigratory activity against human NCI-H441 cells assessed as reduction in wound closure at 10 to 30 uM after 24 hrs by light microscopic method. The format is functional, cell-based. An outline of the steps:
(§2)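 Confluent monolayers in 12-well plates were scratched with a sterile pipette tip, then treated with DMSO vehicle or compound for 24 h. Wounds photographed by digital camera on a light microscope.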

For assay [9], the system named is NCI-H441. Kind of assay: Induction of apoptosis in human NCI-H441 cells assessed as late apoptotic cells at 30 uM after 48 hrs by Annexin V-FITC/propidium iodide staining based flow cytometry (reference value: 7.25%). The format is functional.
Assay [10] has as its target T2, NAD-dependent protein deacetylase sirtuin-2 (Homo sapiens) (UniProt Q8IXJ6).
T2 sequence (whole entry): T1 sequence (Q8IXJ6 whole entry)
As to the kind of experiment: Inhibition of SIRT2 in human NCI-H441 cells assessed as increase in acetylated alpha-tubulin level after 72 hrs by Western blot analysis. Type of assay: cell-based. In short, it runs like this:
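H441 cells (ATCC, passaged <6 months after resuscitation) exposed to compound for 72 h. Whole-cell lysates separated by SDS-PAGE, transferred to PVDF and probed with anti-Ac-α-tubulin and anti-α-tubulin (1:1,000), then HRP secondaries (1:5,000) with ECL detection. Ac-α-tubulin normalized to α-tubulin, expressed relative to untreated control set to 1.0.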

The test system of assay [11] is NCI-H441. As to the kind of experiment: Anti-invasive activity against human NCI-H441 cells after 48 hrs by crystal violet staining based transwell assay. The format is functional, cell-based. In short, it runs like this:
(§3)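 H441 cells in serum-free RPMI1640 seeded at 5 × 10⁴/100 μL into Matrigel-precoated insert upper chambers, with DMSO vehicle or compound in serum-free medium above. Lower chambers held RPMI1640 complete medium. After 48 h, invaded cells fixed with methanol and stained with 0.05% crystal violet (w/v).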

Assay [12] concerns NCI-H441. As to the kind of experiment: Anti-invasive activity against human NCI-H441 cells at 30 uM after 48 hrs by crystal violet staining based transwell assay. The format is functional, cell-based. An outline of the steps:
as §3

Assay [13] relates to NCI-H441. As to the kind of experiment: Anticlonogenic activity against human NCI-H441 cells at 10 to 30 uM after 2 weeks by crystal violet staining based assay. Type of assay: functional, cell-based. In short, it runs like this: as §1
Assay [14] relates to NCI-H441. Kind of assay: Antimigratory activity against human NCI-H441 cells assessed as reduction in wound closure at 30 uM after 24 hrs by light microscopic method. The format is functional, cell-based. In short, it runs like this: as §2

Each structure is given as a SMILES string. Active and inactive are the calls of the source. No cut-off for these calls is given here.

Consider `Cc1cc(C)nc(SCC(=O)Nc2cccc(COc3ccc(NC(=O)CCN[C@@H]4CCCC[C@H]4O)cc3)c2)n1`, for which the IC50 in assay [1] (read-out: IC50) is greater than 300 µM. The same measure, in the same setting: in the case of `Cc1cc(C)nc(SCC(=O)Nc2cccc(COc3ccc(NC(=O)CCCN)cc3)c2)n1` it was 70.6 µM; in that of `Cc1cc(C)nc(SCC(=O)Nc2cccc(COc3ccc(NC(=O)CCCNC(=O)OC(C)(C)C)cc3)c2)n1`, greater than 300 µM; in that of `Cc1cc(C)nc(SCC(=O)Nc2cccc(COc3cccc(NC(=O)c4cccs4)c3)c2)n1`, 128 µM. Consider `Cc1cc(C)nc(SCC(=O)Nc2cccc(COc3ccc(NC(=O)c4ccco4)cc3)c2)n1`, for which the IC50 in assay [1] (read-out: IC50) came to 3.1 µM. On the same count and under the same terms, to `Cc1cc(C)nc(SCC(=O)Nc2cccc(COc3ccc(NC(=O)CCCN[C@@H]4CCCC[C@H]4O)cc3)c2)n1` belongs 175 µM. Consider `O=C(CSc1nc[nH]n1)Nc1cccc(COc2ccc(NC(=O)c3cccs3)cc2)c1`, for which the IC50 in [1] (read-out: IC50) is greater than 300 µM. `Cc1cc(C)nc(SCC(=O)Nc2cccc(COc3cccc(NC(=O)C4CCOCC4)c3)c2)n1`: the IC50 in [1] (read-out: IC50) worked out at 169 µM. On the same count and under the same terms, in the case of `CCOCC(=O)Nc1ccc(OCc2cccc(NC(=O)CSc3nc(C)cc(C)n3)c2)cc1` it was 110 µM; in that of `Cc1cc(C)nc(SCC(=O)Nc2cccc(COc3ccc(NC(=O)OC(C)(C)C)cc3)c2)n1`, 100 µM. On the same count and under the same terms, to `CC(C)n1cnc(SCC(=O)Nc2cccc(COc3ccc(NC(=O)c4cccs4)cc3)c2)n1` belongs 142 µM; to `C/C=C/C(=O)Nc1ccc(OCc2cccc(NC(=O)CSc3nc(C)cc(C)n3)c2)cc1`, 89.3 µM. On the same count and under the same terms, in the case of `O=C(CSc1nnc2ccccn12)Nc1cccc(COc2ccc(NC(=O)c3cccs3)cc2)c1` it was greater than 300 µM; in that of `COc1cccc(SCC(=O)Nc2cccc(COc3ccc(NC(=O)c4cccs4)cc3)c2)c1`, greater than 300 µM; in that of `Cc1cc(C)nc(SCC(=O)Nc2cccc(COc3ccc(NC(=O)C4CCCN4)cc3)c2)n1` (centres undefined), 41.3 µM. As to `Cc1cc(C)nc(SCC(=O)Nc2cccc(COc3ccc(NC(=O)C4CCOCC4)cc3)c2)n1`, the IC50 in assay [1] (read-out: IC50) stood at 1.32 µM. As for `Cc1cc(C)nc(SCC(=O)Nc2cccc(COc3ccc(NC(=O)c4ccccn4)cc3)c2)n1`, in [1] (read-out: IC50), the IC50 amounted to 29.4 µM. For `Cn1nnnc1SCC(=O)Nc1cccc(COc2ccc(NC(=O)c3cccs3)cc2)c1`, in assay [1] (read-out: IC50), the IC50 is 44.5 µM. The same measure, in the same setting: to `Cn1cc(C(=O)Nc2ccc(OCc3cccc(NC(=O)COc4cccc5ccccc45)c3)cc2)cn1` belongs greater than 300 µM; to `Cc1cc(C)nc(SCC(=O)Nc2cccc(COc3cccc(NC(=O)C4CCCN4)c3)c2)n1` (centres undefined), 142 µM; to `O=C(COc1cccc2ccccc12)Nc1cccc(COc2ccc(NC(=O)c3cccs3)cc2)c1`, greater than 300 µM.

In the case of `Cc1cc(C)nc(SCC(=O)Nc2cccc(COc3ccc(NC(=O)CCN)cc3)c2)n1`, in assay [1] (read-out: IC50), the IC50 came to 300 µM.

With `Cc1cccc(SCC(=O)Nc2cccc(COc3ccc(NC(=O)c4cccs4)cc3)c2)c1`, the IC50 in assay [1] (read-out: IC50) was greater than 300 µM. In the case of `Cc1cc(C)nc(SCC(=O)Nc2cccc(COc3cccc(NC(=O)c4ccco4)c3)c2)n1`, in assay [1] (read-out: IC50), the IC50 was determined as 123 µM. For `Cc1cc(C)nc(SCC(=O)Nc2cccc(COc3ccccc3)c2)n1`, the IC50 is 25.9 µM in [1] (read-out: IC50) and 26.3 µM in [1] (read-out: pIC50 (converted)). Consider `CNC(=S)NCCC(=O)Nc1ccc(OCc2cccc(NC(=O)CSc3nc(C)cc(C)n3)c2)cc1`, for which the IC50 in assay [1] (read-out: IC50) came to 11.7 µM.

Turning to `Cc1cc(C)nc(SCC(=O)Nc2cccc(COc3ccc(NC(=O)CNC(=O)OCc4ccccc4)cc3)c2)n1`, the IC50 in [1] (read-out: IC50) was greater than 300 µM. On to `Cc1cc(C)nc(SCC(=O)Nc2cccc(COc3ccc(NC(=O)c4cnn(C)c4)cc3)c2)n1`, for which the result in the assay on NCI-H441 [2], in the assay on NCI-H441 [3] and with NCI-H441 [8] was Active. The Activity in the assay with NCI-H441 [4] was 87.8%; in the assay on NCI-H441 [6], 2.26%; with NCI-H441 [7], 2.69%; in the assay on NCI-H441 [9] it was 7.22%; with NCI-H441 [11] it was “Dose-dependent effect”. Further, the IC50 in the assay on NCI-H441 [5] was found to be 3.93 µM; in assay [1] (read-out: IC50), 0.815 µM. The inhibition result in [10] was “Dose-dependent effect”.

With `Cc1cc(C)nc(SCC(=O)Nc2cccc(COc3ccc(NC(=O)c4cccs4)cc3)c2)n1`, the IC50 in [1] (read-out: IC50) worked out at 3.41 µM. `CC(=O)NCC(=O)Nc1ccc(OCc2cccc(NC(=O)CSc3nc(C)cc(C)n3)c2)cc1`: the IC50 in assay [1] (read-out: IC50) is greater than 300 µM. On the same count and under the same terms, to `Cc1cc(C)nc(SCC(=O)Nc2cccc(COc3ccc(NC(=O)CCNC(=O)OC(C)(C)C)cc3)c2)n1` belongs 300 µM; to `Cc1cc(C)cc(OCC(=O)Nc2cccc(COc3ccc(NC(=O)c4cccs4)cc3)c2)c1`, greater than 300 µM; to `Cc1cc(C)nc(SCC(=O)Nc2cccc(COc3cccc(NC(=O)C4CCCN4C(=O)OC(C)(C)C)c3)c2)n1` (centres undefined), 15.2 µM.

`Cn1cc(C(=O)Nc2ccc(OCc3cccc(NC(=O)CSc4nnc5ccccn45)c3)cc2)cn1`: the IC50 in [1] (read-out: IC50) is greater than 300 µM. In the case of `Cc1cc(C)nc(SCC(=O)Nc2cccc(COc3cccc(NC(=O)c4ccccn4)c3)c2)n1`, the IC50 in assay [1] (read-out: IC50) was greater than 300 µM.

For the compound `Cc1cc(C)nc(SCC(=O)Nc2cccc(COc3cccc(NC(=O)c4cnn(C)c4)c3)c2)n1`, the outcome in the assay with NCI-H441 [12], in the assay on NCI-H441 [3], with NCI-H441 [13] and in the assay on NCI-H441 [14] was inactive. For the same compound, the Activity in the assay on NCI-H441 [4] is 87.8%; in the assay on NCI-H441 [6], 2.21%; with NCI-H441 [7], 2.61%; in the assay with NCI-H441 [9] it was 7.39%. The IC50 with NCI-H441 [5] is greater than 100 µM; in assay [1] (read-out: IC50) it was 93.7 µM. `CC(C)n1ncnc1SCC(=O)Nc1cccc(COc2ccc(NC(=O)c3cccs3)cc2)c1`: the IC50 in assay [1] (read-out: IC50) came out at 270 µM.

For the compound `CNC(=S)NCCCC(=O)Nc1ccc(OCc2cccc(NC(=O)CSc3nc(C)cc(C)n3)c2)cc1`, the IC50 in assay [1] (read-out: IC50) stood at 9.56 µM. Take `Cc1cc(C)nc(SCC(=O)Nc2cccc(COc3ccc(NC(=O)C4CCCN4C(=O)OC(C)(C)C)cc3)c2)n1` (centres undefined): in [1] (read-out: IC50), the IC50 stood at 76.1 µM.

(Values after ChEMBL document CHEMBL4152324 (Eur J Med Chem, 2018).)
